In paper PMC5110367 (Nature chemical biology, 2016):
Positions count from the first letter of the chain named. Like-named read-outs stand apart in the source and are kept apart here.

What was measured:
PPARγ = target: T1, PPARγ (Mus musculus, UniProt P37238); test: GW9662 against rosiglitazone-stimulated PPRE-luciferase in Pparb-null astrocytes; type: cell-based; settings: GW9662 30 min before rosiglitazone
T1 sequence (P37238 1-505): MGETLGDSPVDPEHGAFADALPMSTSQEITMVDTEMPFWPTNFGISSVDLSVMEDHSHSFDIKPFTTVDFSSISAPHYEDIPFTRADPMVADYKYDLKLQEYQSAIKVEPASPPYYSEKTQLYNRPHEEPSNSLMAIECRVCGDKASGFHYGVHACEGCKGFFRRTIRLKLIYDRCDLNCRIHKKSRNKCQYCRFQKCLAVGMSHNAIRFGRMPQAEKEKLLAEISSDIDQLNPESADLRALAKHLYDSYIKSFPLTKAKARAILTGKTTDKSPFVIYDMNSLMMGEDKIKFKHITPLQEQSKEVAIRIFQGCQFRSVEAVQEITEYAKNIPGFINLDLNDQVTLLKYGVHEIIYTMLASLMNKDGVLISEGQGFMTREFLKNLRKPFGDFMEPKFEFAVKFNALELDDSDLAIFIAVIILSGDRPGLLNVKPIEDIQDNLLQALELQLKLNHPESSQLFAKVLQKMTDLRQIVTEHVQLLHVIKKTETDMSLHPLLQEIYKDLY

Y314D/Y464D-Ppara = target: T2, Y314D/Y464D-Ppara (Mus musculus, UniProt P23204, Y314D/Y464D); type: cell-based
T2 sequence (P23204 1-468 Y314D/Y464D): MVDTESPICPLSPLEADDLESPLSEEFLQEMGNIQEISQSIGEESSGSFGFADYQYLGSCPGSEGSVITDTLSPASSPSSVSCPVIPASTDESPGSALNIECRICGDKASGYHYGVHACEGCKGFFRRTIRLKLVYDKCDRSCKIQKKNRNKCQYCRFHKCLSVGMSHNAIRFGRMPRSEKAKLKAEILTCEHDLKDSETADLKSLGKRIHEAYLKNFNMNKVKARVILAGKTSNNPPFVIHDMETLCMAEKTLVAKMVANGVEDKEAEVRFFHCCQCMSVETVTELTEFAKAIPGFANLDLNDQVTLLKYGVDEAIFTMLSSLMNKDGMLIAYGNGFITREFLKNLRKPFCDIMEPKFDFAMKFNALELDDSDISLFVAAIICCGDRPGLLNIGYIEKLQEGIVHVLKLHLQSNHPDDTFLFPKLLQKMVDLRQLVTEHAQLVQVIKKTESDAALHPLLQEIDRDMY

[1] = tested on: PPRE-driven luciferase activity; test: PPRE-luciferase assay in Ppara-null astrocytes transduced with empty vector; type: cell-based, mouse; settings: 4 h
Outline: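 Ppara-null astrocytes came from mixed glial cultures of 7-d-old pups. They were transduced 48 h with empty-vector lentivirions and transfected with tk-PPREx3-Luc reporter. After 24 h they were treated with different doses of test compound for 4 h, then luciferase activity was read. Values are mean ± SD of three independent experiments.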

Y314D-Ppara = target: T3, Y314D-Ppara (Mus musculus, UniProt P23204, Y314D); type: cell-based
T3 sequence (P23204 1-468 Y314D): T2 sequence (P23204 1-468 Y314D/Y464D) with D464Y

FL-Ppara = target: T4, FL-Ppara (Mus musculus, UniProt P23204); type: cell-based
T4 sequence (P23204 1-468): T2 sequence (P23204 1-468 Y314D/Y464D) with D314Y, D464Y

Y464D-Ppara = target: T5, Y464D-Ppara (Mus musculus, UniProt P23204, Y464D); type: cell-based
T5 sequence (P23204 1-468 Y464D): T2 sequence (P23204 1-468 Y314D/Y464D) with D314Y

[2] = tested on: Ppara-null hippocampal neurons; test: Dendritic spine density; type: cell-based, mouse; settings: Ppara-null neurons transduced with lenti-FL-Ppara or lenti-Y464D-Ppara
Outline: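 Ppara-null hippocampal neurons were taken from E18 fetuses and treated with 10 μM AraC to remove glia. They were differentiated 9–10 days, then transduced 48 h with lentivirions carrying GFP (vector), FL-Ppara or Y464D-Ppara. Neurons then received vehicle (DMSO) or test compound for 24 h. They were stained with Dylight-554-phalloidin, and spine density was scored by fluorescence microscopy.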

For O=C(Nc1ccccc1)c1cc([N+](=O)[O-])ccc1Cl [GW9662], the “effect on rosiglitazone-mediated PPRE-luciferase activity” value (PPARγ) was “Inhibition of rosiglitazone-mediated increase in PPRE-luciferase activity”.
Cc1cccc(Nc2cc(Cl)nc(SCC(=O)O)n2)c1C [WY14643, reference compound] was tested, and the PPRE-luciferase activity (Y314D/Y464D-Ppara) was “no luciferase activity”, the PPRE-driven luciferase activity [1] was “unable to induce PPRE-luciferase activity” and the PPRE-luciferase activity (Y314D-Ppara) was “no luciferase activity”. For the same molecule, the PPRE-luciferase reporter activity (FL-Ppara) was “markedly induced PPRE-luciferase activity”, the PPRE-luciferase activity (Y464D-Ppara) was “no luciferase activity” and the “density of dendritic spines” value [2] was “stimulated the density of spines only when Ppara-null neurons were transduced with lenti-FL-Ppara, but not lenti-Y464D-Ppara”.
With CCOC(=O)C(C)(C)Oc1ccc(Cl)cc1 [clofibrate, reference compound] the PPRE-luciferase activity (Y314D/Y464D-Ppara; Ppara-null astrocytes transduced with lenti-Y314D/Y464D-Ppara, 4 h) was “no luciferase activity”, the PPRE-driven luciferase activity [1] was “unable to induce PPRE-luciferase activity” and the PPRE-luciferase activity (Y314D-Ppara; Ppara-null astrocytes transduced with lenti-Y314D-Ppara, 4 h) was “no luciferase activity”. The PPRE-luciferase reporter activity (FL-Ppara; Ppara-null astrocytes transduced with lenti-FL-Ppara, 4 h) was “markedly induced PPRE-luciferase activity” and the PPRE-luciferase activity (Y464D-Ppara; Ppara-null astrocytes transduced with lenti-Y464D-Ppara, 4 h) was “no luciferase activity”.
In the case of CC(C)OC(=O)C(C)(C)Oc1ccc(C(=O)c2ccc(Cl)cc2)cc1 [fenofibrate], the PPRE-driven luciferase activity [1] is reported as “unable to induce PPRE-luciferase activity”.
